This is an account of results in ChEMBL document CHEMBL1667826, “Synthesis, modification, and evaluation of (R)-de-O-methyllasiodiplodin and analogs as nonsteroidal antagonists of mineralocorticoid receptor” (Bioorg Med Chem Lett, 2011).

Experiment [1] concerns the target T1, Mineralocorticoid receptor (Rattus norvegicus, UniProt P22199).
T1 sequence (P22199 whole entry): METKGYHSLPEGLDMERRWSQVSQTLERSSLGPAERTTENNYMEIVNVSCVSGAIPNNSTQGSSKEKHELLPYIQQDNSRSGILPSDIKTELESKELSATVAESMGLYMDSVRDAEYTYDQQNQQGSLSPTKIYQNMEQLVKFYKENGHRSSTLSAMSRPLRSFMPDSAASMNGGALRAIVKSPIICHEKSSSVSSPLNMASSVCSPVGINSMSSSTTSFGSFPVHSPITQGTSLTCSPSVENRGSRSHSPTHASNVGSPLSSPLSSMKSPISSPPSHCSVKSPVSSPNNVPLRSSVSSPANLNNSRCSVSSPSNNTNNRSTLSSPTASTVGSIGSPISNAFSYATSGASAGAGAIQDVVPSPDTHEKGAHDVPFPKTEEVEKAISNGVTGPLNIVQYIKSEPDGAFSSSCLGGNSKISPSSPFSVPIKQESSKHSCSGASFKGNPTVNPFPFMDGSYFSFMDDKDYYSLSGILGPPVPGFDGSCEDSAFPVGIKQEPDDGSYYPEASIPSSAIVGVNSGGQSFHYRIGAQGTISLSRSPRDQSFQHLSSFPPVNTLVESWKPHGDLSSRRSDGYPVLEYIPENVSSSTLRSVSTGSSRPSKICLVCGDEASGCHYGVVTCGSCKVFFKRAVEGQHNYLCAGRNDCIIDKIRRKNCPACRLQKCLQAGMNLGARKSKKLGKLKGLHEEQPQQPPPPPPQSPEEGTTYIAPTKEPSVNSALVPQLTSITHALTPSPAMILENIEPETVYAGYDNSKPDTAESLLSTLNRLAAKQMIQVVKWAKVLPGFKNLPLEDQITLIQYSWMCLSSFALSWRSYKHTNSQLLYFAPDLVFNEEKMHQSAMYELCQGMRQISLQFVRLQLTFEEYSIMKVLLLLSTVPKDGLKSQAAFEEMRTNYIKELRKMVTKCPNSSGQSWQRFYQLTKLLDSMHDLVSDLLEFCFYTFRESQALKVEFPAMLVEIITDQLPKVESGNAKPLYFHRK
In words: Antagonist activity at rat mineralocorticoid receptor-ligand binding domain expressed in AH109 yeast cells co expressing pGADT7-hSRC-1 by two hybrid assay. In kind it is cell-based. The method, boiled down: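 Yeast two-hybrid read-out of corticosterone-stimulated interaction between the MR ligand-binding domain and the SRC1 coactivator. Antagonism of this interaction is expressed as IC50.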

Experiment [2] addresses T2, Estrogen receptor (Homo sapiens, UniProt P03372).
T2 sequence (P03372 whole entry): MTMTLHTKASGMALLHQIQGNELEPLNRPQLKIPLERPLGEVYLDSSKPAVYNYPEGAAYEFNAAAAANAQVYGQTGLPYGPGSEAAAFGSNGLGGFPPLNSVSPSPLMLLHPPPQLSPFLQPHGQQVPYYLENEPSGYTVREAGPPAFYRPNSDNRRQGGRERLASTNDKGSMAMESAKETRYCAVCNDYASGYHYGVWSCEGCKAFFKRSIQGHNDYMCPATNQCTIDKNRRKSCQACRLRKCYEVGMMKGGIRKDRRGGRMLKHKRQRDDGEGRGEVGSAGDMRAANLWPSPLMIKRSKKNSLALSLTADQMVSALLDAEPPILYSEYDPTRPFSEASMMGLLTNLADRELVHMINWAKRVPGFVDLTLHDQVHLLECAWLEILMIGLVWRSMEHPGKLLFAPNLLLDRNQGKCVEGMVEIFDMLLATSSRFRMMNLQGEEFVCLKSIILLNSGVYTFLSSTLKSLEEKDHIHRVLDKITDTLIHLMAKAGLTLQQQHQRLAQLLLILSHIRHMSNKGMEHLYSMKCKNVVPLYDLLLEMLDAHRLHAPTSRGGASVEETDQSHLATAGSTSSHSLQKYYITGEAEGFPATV
In words: Inhibition of ERalpha ligand binding domain expressed in HEK293T cells. In kind it is cell-based, HEK-293T. In outline:
(§1)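 Mammalian one-hybrid assay in HEK293T cells transiently co-transfected with a UAS-TK-Luc reporter, pRL-SV40 and a pGAL4 fusion of the receptor LBD (ERα, GR or PR). The read-out is luciferase, measuring antagonism at each receptor.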

Experiment [3] addresses T3, Progesterone receptor (Homo sapiens, UniProt P06401).
T3 sequence (P06401 whole entry): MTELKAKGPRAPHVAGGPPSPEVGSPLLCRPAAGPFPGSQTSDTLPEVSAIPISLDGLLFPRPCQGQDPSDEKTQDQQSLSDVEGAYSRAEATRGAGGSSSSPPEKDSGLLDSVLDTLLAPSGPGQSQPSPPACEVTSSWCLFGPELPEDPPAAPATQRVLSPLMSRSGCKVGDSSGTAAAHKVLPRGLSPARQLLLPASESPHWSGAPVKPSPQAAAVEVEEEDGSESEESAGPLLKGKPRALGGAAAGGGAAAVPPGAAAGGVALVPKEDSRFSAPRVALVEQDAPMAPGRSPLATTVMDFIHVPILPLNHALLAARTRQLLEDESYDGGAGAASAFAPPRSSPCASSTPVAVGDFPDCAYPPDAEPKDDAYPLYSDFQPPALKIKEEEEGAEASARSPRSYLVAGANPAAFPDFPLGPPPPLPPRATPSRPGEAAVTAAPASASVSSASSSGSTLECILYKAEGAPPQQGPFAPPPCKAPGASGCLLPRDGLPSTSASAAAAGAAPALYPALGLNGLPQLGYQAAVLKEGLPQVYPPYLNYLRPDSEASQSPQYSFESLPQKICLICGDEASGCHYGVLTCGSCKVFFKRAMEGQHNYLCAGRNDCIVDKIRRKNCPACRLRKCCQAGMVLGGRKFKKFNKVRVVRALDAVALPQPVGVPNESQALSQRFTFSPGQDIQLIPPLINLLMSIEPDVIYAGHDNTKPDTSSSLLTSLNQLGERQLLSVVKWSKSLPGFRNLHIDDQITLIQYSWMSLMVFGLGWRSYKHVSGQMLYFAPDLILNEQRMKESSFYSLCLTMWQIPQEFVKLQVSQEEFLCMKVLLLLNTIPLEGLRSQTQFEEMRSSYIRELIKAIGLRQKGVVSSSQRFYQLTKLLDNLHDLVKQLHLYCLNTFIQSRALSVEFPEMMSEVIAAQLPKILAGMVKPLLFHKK
In words: Inhibition of progesterone receptor ligand binding domain expressed in HEK293T cells. In kind it is cell-based, HEK-293T. The method, boiled down:
as §1

Experiment [4] deals with T4, Glucocorticoid receptor (Homo sapiens, UniProt P04150).
T4 sequence (P04150 whole entry): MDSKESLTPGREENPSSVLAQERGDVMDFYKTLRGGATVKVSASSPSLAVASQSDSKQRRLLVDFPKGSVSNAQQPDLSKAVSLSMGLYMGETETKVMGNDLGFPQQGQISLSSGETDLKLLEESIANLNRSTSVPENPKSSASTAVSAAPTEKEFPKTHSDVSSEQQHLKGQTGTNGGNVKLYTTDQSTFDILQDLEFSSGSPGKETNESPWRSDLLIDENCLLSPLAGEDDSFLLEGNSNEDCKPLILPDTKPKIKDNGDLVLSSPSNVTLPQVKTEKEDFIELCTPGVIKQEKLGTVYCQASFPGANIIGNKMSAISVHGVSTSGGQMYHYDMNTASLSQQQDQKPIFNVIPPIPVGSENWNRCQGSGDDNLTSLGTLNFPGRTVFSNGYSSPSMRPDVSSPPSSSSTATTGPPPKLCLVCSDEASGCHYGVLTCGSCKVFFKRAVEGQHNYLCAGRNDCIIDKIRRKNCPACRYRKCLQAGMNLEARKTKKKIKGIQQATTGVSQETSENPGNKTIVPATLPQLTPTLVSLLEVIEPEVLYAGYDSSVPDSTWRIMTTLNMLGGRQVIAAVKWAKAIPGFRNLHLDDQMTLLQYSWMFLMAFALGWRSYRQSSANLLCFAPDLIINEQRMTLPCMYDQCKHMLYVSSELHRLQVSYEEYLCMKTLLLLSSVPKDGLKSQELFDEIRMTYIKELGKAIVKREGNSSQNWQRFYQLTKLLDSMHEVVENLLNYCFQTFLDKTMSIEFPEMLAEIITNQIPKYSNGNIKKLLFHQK
In words: Inhibition of glucocorticoid receptor ligand binding domain expressed in HEK293T cells. The class given is cell-based. The conditions noted are these: hek-293t. In outline:
as §1

Turning to `C=CCCC[C@@H](C)OC(=O)c1c(CCC=C)cc(OC)cc1OC`, the IC50 (in general, the concentration that gives 50% inhibition) in experiment [1] is “Not Active”.
Still for that read-out and setting: the entry for `COc1cc2c(c(OC)c1)C(=O)O[C@H](C)CCC/C=C/CC2` is “Not Active”.
Regarding `COc1cc2c(c(OC)c1)C(=O)O[C@H](C)CCC/C=C\CC2`, in experiment [1] (read-out: IC50), the 50% inhibitory concentration (IC50) was found to be 16.6 µM.
Consider `COc1cc2c(c(OC)c1)C(=O)O[C@H](C)CCCCCCC2`, for which the concentration for half-maximal inhibition (IC50) result in experiment [1] is listed as “Not Active”.
On the same count and under the same terms, in the case of `COc1cc(O)cc2c1C(=O)O[C@H](C)CCCCCCC2` it was “Not Active”.
On to `C[C@@H]1CCCCCCCc2cc(O)cc(O)c2C(=O)O1`, for which, in experiment [1] (read-out: IC50), the IC50 stood at 8.93 µM.
Turning to `COc1cc(O)c2c(c1)CCCCCCC[C@@H](C)OC2=O`, the 50% inhibitory concentration (IC50) result in experiment [1] was “Not Active”.
Still for that read-out and setting: the entry for `CCOc1cc(O)c2c(c1)CCCCCCC[C@@H](C)OC2=O` is “Not Active”.
Still for that read-out and setting: the entry for `CCOc1cc2c(c(OCC)c1)C(=O)O[C@H](C)CCCCCCC2` is “Not Active”; for `CCCCOc1cc2c(c(OCCCC)c1)C(=O)O[C@H](C)CCCCCCC2` it is “Not Active”; for `CCCOc1cc(O)c2c(c1)CCCCCCC[C@@H](C)OC2=O` it is “Not Active”.
Still for that read-out and setting: the entry for `CCCOc1cc2c(c(OCCC)c1)C(=O)O[C@H](C)CCCCCCC2` is “Not Active”.
As for `C=CCOc1cc(O)c2c(c1)CCCCCCC[C@@H](C)OC2=O`, in experiment [1], the half-inhibitory concentration (IC50) entry was “Not Active”.
On the same count and under the same terms, in the case of `C=CCOc1cc2c(c(OCC=C)c1)C(=O)O[C@H](C)CCCCCCC2` it was “Not Active”.
Same read-out and setting: the entry for `C[C@@H]1CCCCCCCc2cc(OCc3ccccc3)cc(O)c2C(=O)O1` is “Not Active”.
Still for that read-out and setting: the entry for `C[C@@H]1CCCCCCCc2cc(OCc3ccccc3)cc(OCc3ccccc3)c2C(=O)O1` is “Not Active”.
Consider `C[C@@H]1CCCCCCCc2cc(OCc3ccc([N+](=O)[O-])cc3)cc(OCc3ccc([N+](=O)[O-])cc3)c2C(=O)O1`, for which, in experiment [1], the IC50 entry is recorded as “Not Active”.
For `CC(=O)Oc1cc2c(c(OC(C)=O)c1)C(=O)O[C@H](C)CCCCCCC2`, the 50% inhibitory concentration (IC50) in experiment [2] (read-out: IC50) was 8.36 µM; in experiment [3] (hek-293t), “Not Active”; in experiment [1] (read-out: IC50) it was 2.78 µM; in experiment [4] it was “Not Active”.
With `CCC(=O)Oc1cc2c(c(OC(=O)CC)c1)C(=O)O[C@H](C)CCCCCCC2`, the concentration for half-maximal inhibition (IC50) in experiment [1] (read-out: IC50) came to 31.7 µM.
Turning to `CCCC(=O)Oc1cc2c(c(OC(=O)CCC)c1)C(=O)O[C@H](C)CCCCCCC2`, the IC50 entry in experiment [1] is given as “Not Active”.
Still for that read-out and setting: in the case of `CC(C)C(=O)Oc1cc2c(c(OC(=O)C(C)C)c1)C(=O)O[C@H](C)CCCCCCC2` it was “Not Active”.
For the compound `C[C@@H]1CCCCCCCc2cc(OC(=O)c3ccc(Br)cc3)cc(OC(=O)c3ccc(Br)cc3)c2C(=O)O1`, the IC50 entry in experiment [1] is “Not Active”.
The same measure, in the same setting: the entry for `C[C@@H]1CCCCCCCc2cc(OC(=O)c3ccc(Cl)cc3)cc(OC(=O)c3ccc(Cl)cc3)c2C(=O)O1` is “Not Active”.
Regarding `Cc1ccc(S(=O)(=O)Oc2cc3c(c(OS(=O)(=O)c4ccc(C)cc4)c2)C(=O)O[C@H](C)CCCCCCC3)cc1`, the half-inhibitory concentration (IC50) in experiment [1] (read-out: IC50) is 6.51 µM.
In the case of `O=C1OCCCCCCCc2cc(O)cc(O)c21`, the IC50 entry in experiment [1] is reported as “Not Active”.
Take `CC(=O)Oc1cc2c(c(OC(C)=O)c1)C(=O)OCCCCCCC2`: the concentration for half-maximal inhibition (IC50) entry in experiment [2] (hek-293t) is “Not Active”; in experiment [3] (hek-293t) it was “Not Active”; in experiment [1] (read-out: IC50), 0.58 µM; in experiment [4], “Not Active”.
For `O=C1OCCCCCCCCc2cc(O)cc(O)c21`, the IC50 entry in experiment [1] was “Not Active”.
With `CC(=O)Oc1cc2c(c(OC(C)=O)c1)C(=O)OCCCCCCCC2`, the IC50 result is “Not Active” in experiment [2] (hek-293t), “Not Active” in experiment [3] (hek-293t), 1.11 µM in experiment [1] (read-out: IC50) and “Not Active” in experiment [4].
As for `O=C1OCCCCCCCCCc2cc(O)cc(O)c21`, the IC50 result in experiment [1] is reported as “Not Active”.
On to `CC(=O)Oc1cc2c(c(OC(C)=O)c1)C(=O)OCCCCCCCCC2`, for which the IC50 entry is “Not Active” in experiment [2] (hek-293t), 3.06 µM in experiment [3] (read-out: IC50), 0.82 µM in experiment [1] (read-out: IC50) and “Not Active” in experiment [4].
On to `O=C1OCCCCCCCCCCc2cc(O)cc(O)c21`, for which the IC50 entry in experiment [1] is listed as “Not Active”.
On to `CC(=O)Oc1cc2c(c(OC(C)=O)c1)C(=O)OCCCCCCCCCC2`, for which the half-maximal inhibitory concentration (IC50) in experiment [2] (read-out: IC50) is over 10 µM; in experiment [3] (read-out: IC50) it was 3.22 µM; in experiment [1] (read-out: IC50), 2.9 µM; in experiment [4], “Not Active”.
As to `C[C@@H]1CCCCCCCc2cc(OC(=O)c3ccccc3)cc(OC(=O)c3ccccc3)c2C(=O)O1`, the half-maximal inhibitory concentration (IC50) result in experiment [1] is “Not Active”.
